# Data as given in ChEMBL document CHEMBL5058577, “EUbOPEN Chemogenomics Library 2 (Multiplex)” (2022).
# Tested on: Fibroblast
# Test: Multiplex assay against human fibroblast
# Format: toxicity, cell-based
# Procedure, shortened: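 Cells were classed with CellPathfinder machine-learning gating, first as Hoechst high-intensity objects or normal cells, then (normal cells) as healthy, pyknosed or fragmented nuclei, and finally (pyknosed cells) as mitotic or apoptotic. Staining of live cells at seeding used Hoechst33342, BioTracker Green Microtubule Cytoskeleton Dye, MitoTracker Red and Annexin V Alexa Fluor 680, with imaging on a CQ1 microscope at 37°C and 5% CO2 after compound addition. Tubulin, mitochondrial-mass and membrane-permeability phenotypes are per cents of healthy-nucleus cells.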
# [1] = 12 h, 1 µM, compound concentration 1 uM, replicate 1
# [2] = 12 h, 1 µM, compound concentration 1 uM, replicate 2
# [3] = 12 h, 10 µM, compound concentration 10 uM, replicate 1
# [4] = 12 h, 10 µM, compound concentration 10 uM, replicate 2
# [5] = 24 h, 1 µM, compound concentration 1 uM, replicate 1
# [6] = 24 h, 1 µM, compound concentration 1 uM, replicate 2
# [7] = 24 h, 10 µM, compound concentration 10 uM, replicate 1
# [8] = 24 h, 10 µM, compound concentration 10 uM, replicate 2
# [9] = 48 h, 1 µM, compound concentration 1 uM, replicate 1
# [10] = 48 h, 1 µM, compound concentration 1 uM, replicate 2
# [11] = 48 h, 10 µM, compound concentration 10 uM, replicate 1
# [12] = 48 h, 10 µM, compound concentration 10 uM, replicate 2
smiles,measurement,setting,value
O=C(NCCN1CCC(n2c(=O)[nH]c3cc(Cl)ccc32)CC1)c1ccc(F)cc1 [HALOPEMIDE],Population Apoptotic (%),[1],32%
same,Population Fragmented Nuclei (%),[1],11%
same,Population Healthy Nuclei (%),[1],62%
same,Population Hoechst High Intensity Objects (%),[1],0%
same,Population Membrane Permeable-Phenotype (%),[1],1%
same,Population Mitochondria Different-Phenotype (%),[1],10%
same,Population Mitotic Cells (%),[1],67%
same,Population Normal (%),[1],99%
same,Population Pyknosed Nuclei (%),[1],26%
same,Population Tubulin-Different-Phenotype (%),[1],29%
same,Total Cell Count,[1],120
same,Population Apoptotic (%),[2],44%
same,Population Fragmented Nuclei (%),[2],27%
same,Population Healthy Nuclei (%),[2],43%
same,Population Hoechst High Intensity Objects (%),[2],7%
same,Population Membrane Permeable-Phenotype (%),[2],10%
same,Population Mitochondria Different-Phenotype (%),[2],0%
same,Population Mitotic Cells (%),[2],56%
same,Population Normal (%),[2],92%
same,Population Pyknosed Nuclei (%),[2],29%
same,Population Tubulin-Different-Phenotype (%),[2],56%
same,Total Cell Count,[2],92
same,Population Apoptotic (%),[3],55%
same,Population Fragmented Nuclei (%),[3],15%
same,Population Healthy Nuclei (%),[3],54%
same,Population Hoechst High Intensity Objects (%),[3],3%
same,Population Membrane Permeable-Phenotype (%),[3],0%
same,Population Mitochondria Different-Phenotype (%),[3],17%
same,Population Mitotic Cells (%),[3],44%
same,Population Normal (%),[3],96%
same,Population Pyknosed Nuclei (%),[3],30%
same,Population Tubulin-Different-Phenotype (%),[3],77%
same,Total Cell Count,[3],204
same,Population Apoptotic (%),[4],31%
same,Population Fragmented Nuclei (%),[4],24%
same,Population Healthy Nuclei (%),[4],34%
same,Population Hoechst High Intensity Objects (%),[4],4%
same,Population Membrane Permeable-Phenotype (%),[4],6%
same,Population Mitochondria Different-Phenotype (%),[4],14%
same,Population Mitotic Cells (%),[4],68%
same,Population Normal (%),[4],95%
same,Population Pyknosed Nuclei (%),[4],41%
same,Population Tubulin-Different-Phenotype (%),[4],87%
same,Total Cell Count,[4],148
same,Population Apoptotic (%),[5],58%
same,Population Fragmented Nuclei (%),[5],16%
same,Population Healthy Nuclei (%),[5],69%
same,Population Hoechst High Intensity Objects (%),[5],3%
same,Population Membrane Permeable-Phenotype (%),[5],1%
same,Population Mitochondria Different-Phenotype (%),[5],9%
same,Population Mitotic Cells (%),[5],41%
same,Population Normal (%),[5],96%
same,Population Pyknosed Nuclei (%),[5],13%
same,Population Tubulin-Different-Phenotype (%),[5],38%
same,Total Cell Count,[5],128
same,Population Apoptotic (%),[6],37%
same,Population Fragmented Nuclei (%),[6],32%
same,Population Healthy Nuclei (%),[6],41%
same,Population Hoechst High Intensity Objects (%),[6],10%
same,Population Membrane Permeable-Phenotype (%),[6],5%
same,Population Mitochondria Different-Phenotype (%),[6],8%
same,Population Mitotic Cells (%),[6],62%
same,Population Normal (%),[6],90%
same,Population Pyknosed Nuclei (%),[6],26%
same,Population Tubulin-Different-Phenotype (%),[6],59%
same,Total Cell Count,[6],100
same,Population Apoptotic (%),[7],67%
same,Population Fragmented Nuclei (%),[7],23%
same,Population Healthy Nuclei (%),[7],51%
same,Population Hoechst High Intensity Objects (%),[7],5%
same,Population Membrane Permeable-Phenotype (%),[7],0%
same,Population Mitochondria Different-Phenotype (%),[7],28%
same,Population Mitotic Cells (%),[7],32%
same,Population Normal (%),[7],95%
same,Population Pyknosed Nuclei (%),[7],24%
same,Population Tubulin-Different-Phenotype (%),[7],78%
same,Total Cell Count,[7],220
same,Population Apoptotic (%),[8],41%
same,Population Fragmented Nuclei (%),[8],26%
same,Population Healthy Nuclei (%),[8],38%
same,Population Hoechst High Intensity Objects (%),[8],6%
same,Population Membrane Permeable-Phenotype (%),[8],12%
same,Population Mitochondria Different-Phenotype (%),[8],32%
same,Population Mitotic Cells (%),[8],58%
same,Population Normal (%),[8],93%
same,Population Pyknosed Nuclei (%),[8],35%
same,Population Tubulin-Different-Phenotype (%),[8],94%
same,Total Cell Count,[8],140
same,Population Apoptotic (%),[9],52%
same,Population Fragmented Nuclei (%),[9],14%
same,Population Healthy Nuclei (%),[9],68%
same,Population Hoechst High Intensity Objects (%),[9],3%
same,Population Membrane Permeable-Phenotype (%),[9],4%
same,Population Mitochondria Different-Phenotype (%),[9],7%
same,Population Mitotic Cells (%),[9],47%
same,Population Normal (%),[9],96%
same,Population Pyknosed Nuclei (%),[9],17%
same,Population Tubulin-Different-Phenotype (%),[9],36%
same,Total Cell Count,[9],128
same,Population Apoptotic (%),[10],35%
same,Population Fragmented Nuclei (%),[10],38%
same,Population Healthy Nuclei (%),[10],43%
same,Population Hoechst High Intensity Objects (%),[10],4%
same,Population Membrane Permeable-Phenotype (%),[10],14%
same,Population Mitochondria Different-Phenotype (%),[10],4%
same,Population Mitotic Cells (%),[10],64%
same,Population Normal (%),[10],95%
same,Population Tubulin-Different-Phenotype (%),[10],63%
same,Total Cell Count,[10],99
same,Population Apoptotic (%),[11],80%
same,Population Fragmented Nuclei (%),[11],32%
same,Population Healthy Nuclei (%),[11],50%
same,Population Hoechst High Intensity Objects (%),[11],10%
same,Population Membrane Permeable-Phenotype (%),[11],0%
same,Population Mitochondria Different-Phenotype (%),[11],35%
same,Population Mitotic Cells (%),[11],19%
same,Population Normal (%),[11],89%
same,Population Pyknosed Nuclei (%),[11],17%
same,Population Tubulin-Different-Phenotype (%),[11],77%
same,Total Cell Count,[11],229
same,Population Apoptotic (%),[12],48%
same,Population Fragmented Nuclei (%),[12],35%
same,Population Healthy Nuclei (%),[12],45%
same,Population Hoechst High Intensity Objects (%),[12],5%
same,Population Membrane Permeable-Phenotype (%),[12],10%
same,Population Mitochondria Different-Phenotype (%),[12],15%
same,Population Mitotic Cells (%),[12],52%
same,Population Normal (%),[12],94%
same,Population Pyknosed Nuclei (%),[12],19%
same,Population Tubulin-Different-Phenotype (%),[12],96%
same,Total Cell Count,[12],136
